TAAR1 ag = human TAAR1 agonism; CHO RD-HGA16 TAAR1, Fluo-8 calcium fluorescence; vehicle wells 0%, saturating PEA agonist 100%; Q96RJ0; activation, % at 3 µM; 360,000 tested, 0.99% active;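 active = activation above the mean activation of all test compounds in the run plus 3 SD, cut at about 38% in these data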
Target sequence (Q96RJ0 whole entry, looked up): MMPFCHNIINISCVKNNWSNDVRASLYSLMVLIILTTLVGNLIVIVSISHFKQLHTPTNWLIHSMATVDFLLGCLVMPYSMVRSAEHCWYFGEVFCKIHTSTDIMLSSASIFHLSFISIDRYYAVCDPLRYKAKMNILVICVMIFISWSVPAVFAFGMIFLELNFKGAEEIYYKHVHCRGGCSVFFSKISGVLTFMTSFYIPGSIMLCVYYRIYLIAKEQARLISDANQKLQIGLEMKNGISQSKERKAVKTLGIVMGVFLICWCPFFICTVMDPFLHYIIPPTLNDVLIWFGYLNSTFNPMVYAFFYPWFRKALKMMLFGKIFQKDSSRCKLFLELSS
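Test system: RD-HGA16 (CHO) cells co-expressing Gα16 and hTAAR1; dosing: one-point dosing at 3 µM (nominal); timing: 17-24 h seeding, 75 min 37 °C dye, 30 min RT; signal: kinetic Fluo-8 calcium fluorescence; read-out basis: % activation relative to PEA EC100 response; controls: DMSO and PEA EC100; replicates: n 1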
CHO parental Ca = counter-screen for OX1R antagonists: effect in parental CHO cells. parental CHO-K1, ATP-induced calcium, Fluo-8 fluorescence. inhibition, % at 5.6 µM. 330,000 tested, 0.63% active;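 active = inhibition above that plate's mean sample inhibition plus 3 SD, cut at about 26% in these data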;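 note: 0% = ATP-challenged DMSO wells and 100% = DMSO wells without ATP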
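Material: parental CHO cells / Compound: single nominal dose of 5.6 µM per compound / Signal: Fluo-8 fluorescence / Replicates: singlicate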
OX1R antag-1 = blocks the human orexin 1 receptor. O43613. OX1R-expressing cells, FRET antagonist read-out. inhibition, % at 6.6 µM. 330,000 tested, 1.8% active. AID 485270; in the data active = inhibition mostly above about 38%, no sharp cut-off; inactive = mostly below about 40%;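 note: 0% = agonist challenge alone and 100% = reference antagonist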
GPR7 antagonist = blocks human GPR7 receptor signaling; P48145; GPR7-expressing cells, fluorescence antagonist assay; inhibition, % at 4.4 µM; 290,000 tested, 1.1% active; in the data active = inhibition above about 16%, passing the limit was not always enough;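 note: cells stimulated with the agonist NPW; 0% = agonist with vehicle and 100% = vehicle without agonist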
Target sequence (P48145 whole entry, looked up): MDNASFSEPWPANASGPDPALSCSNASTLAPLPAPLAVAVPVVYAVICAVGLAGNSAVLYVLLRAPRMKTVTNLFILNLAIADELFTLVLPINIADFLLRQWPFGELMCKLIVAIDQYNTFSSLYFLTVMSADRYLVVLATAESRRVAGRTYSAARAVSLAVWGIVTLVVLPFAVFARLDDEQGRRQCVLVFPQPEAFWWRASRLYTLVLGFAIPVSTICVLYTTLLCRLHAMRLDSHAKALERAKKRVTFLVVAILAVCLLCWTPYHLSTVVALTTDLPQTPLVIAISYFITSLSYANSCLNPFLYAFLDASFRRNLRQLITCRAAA
OX1R antag-2 = human HCRTR1 antagonism; inhibition, % at 5 µM; O43613; 330,000 tested, 0.43% active; CHO/OX1R cells, Fluo-8 calcium fluorescence, orexin A;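 active = inhibition above its plate's threshold, mean inhibition of all tested compounds on the plate plus 3 SD, cut at about 37% in these data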;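 note: 0% = orexin A challenge wells and 100% = SB-334867-A antagonist wells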
TAAR1 antagonist = antagonists of human TAAR1; Q96RJ0; CHO RD-HGA16 TAAR1, Fluo-8 calcium fluorescence, antagonist; inhibition, % at 3 µM; 360,000 tested, 1.5% active;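 active = inhibition above a per-plate cutoff, the mean inhibition of test compounds on that plate plus 3 SD, cut at about 49% in these data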;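 note: 0% = DMSO plus EC80 beta-PEA response and 100% = DMSO alone without agonist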
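Test system – hTAAR1-expressing CHO RD-HGA16 cells, Gα16-coupled · Also added – β-PEA at EC80 concentration, post-compound challenge · Compound – 3 µM, single point · Incubation – dye loading 75 min at 37 °C, then 30 min room temperature · Measured by – Fluo-8 intracellular calcium dye fluorescence, real-time kinetic reads · Benchmarks – vehicle and agonist controls · Replicates – singlicate, one well per test compound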
Starred values were filed as active, the others as inactive; nt = no result shown. In the library only some 4.6% were active in any assay of this set; here they are far more common.

SMILES | TAAR1 ag | CHO parental Ca | OX1R antag-1 | GPR7 antagonist | OX1R antag-2 | TAAR1 antagonist
CC(=O)Nc1ccc(N=NC2C(=O)N(C(N)=S)N=C2C)cc1 (configuration not stated) | 5.5 | -6.9 | 33.5* | -13.0 | -9.7 | 1.3
COc1cccc(-c2ncc3ccccc3c2COC(=O)N2CCOCC2)c1 | 22.9 | -18.7 | 11.8 | nt | -9.0 | 55.6*
CSCCC(NS(=O)(=O)c1ccc2c(c1)OCCO2)C(=O)N(C)Cc1ccccc1F (configuration not stated) | 31.1 | -18.4 | 9.0 | nt | -19.4 | 55.2*
C#CCOCCOCCOCCNc1nc(N2CCN(C(=O)[C@H](CCCN=C(N)N)n3cc(C(N)[C@@H](C)CC)nn3)CC2)nc(N2CCN(C(=O)[C@H](CCC(=O)O)n3cc([C@@H](N)CCCCN)nn3)CC2)n1 (some centres not stated) | -0.1 | 0.0 | 0.1 | nt | -10.1 | 4.6
CCc1ccc(-c2nc(CN3CCC(C(=O)N4CCN(c5ccccc5)CC4)CC3)c(C)o2)cc1 | 28.2 | 1.9 | 5.9 | 23.4* | -8.1 | -3.1
CCCCOc1ccc(S(=O)(=O)N2CCCCC2)cc1 | 3.5 | 41.7* | 3.8 | 12.1 | -21.2 | 6.5
CCOC(=O)[C@@H]1CSCCS(=O)(=O)N1C(=O)[C@H](Cc1ccccc1)NC(=O)OC(C)(C)C | 0.8 | nt | nt | nt | nt | 7.2
COc1ccc2cc(-c3cc(C(=O)OCC(=O)Nc4c(C)n(C)n(-c5ccccc5)c4=O)c4ccccc4n3)ccc2c1 | 13.4 | nt | nt | -3.9 | nt | 66.2*
Cc1cccn2c(=O)c3cc(C(=O)NCC4CCCO4)c(=N)n(CC4CCCO4)c3nc12 (configuration not stated) | -2.7 | -15.7 | 62.5* | -4.3 | -21.0 | -10.4
CCCC(=O)NNc1c2ccccc2nc2ccccc12 | 2.0 | -15.2 | 4.7 | -7.1 | -8.2 | 8.0
O=C(COC(=O)c1ccccc1Nc1ccccc1)c1ccccc1 | 6.8 | 6.2 | 19.9 | 1.8 | 43.4* | 14.9
C/C(=N\Nc1ccc([N+](=O)[O-])cc1)c1ccc(O)cc1 | 19.4 | -0.8 | 32.0 | 2.4 | 11.2 | 54.9*
COc1ccc(CCNC(=O)CCN2C(=O)c3cccc4cccc(c34)C2=O)cc1OC | 1.9 | -3.6 | 7.3 | -13.7 | 5.2 | 6.8
CCCC(=O)N1CCN(c2ccc(NC(=O)c3cc4ccccc4o3)cc2Cl)CC1 | 18.3 | 61.3* | 90.9* | -14.8 | 59.7* | 84.4*
O=C(Nc1ccccc1)OCCCc1ccccc1 | -1.8 | -15.2 | 9.7 | -6.9 | -18.6 | -16.0
Cc1ccc(N=C(NOCc2ccc(Cl)cc2Cl)c2nonc2N)c(C)c1 | 5.1 | -14.5 | 2.0 | 21.1 | 0.2 | 56.6*
CCCCC1Cc2[nH][nH]c(=O)c2C(c2ccc(F)cc2)O1 (configuration not stated) | 1.2 | nt | nt | nt | nt | -7.1
CCCCn1cc(C(=O)c2cc(Br)ccc2O)cc(C#N)c1=O | 9.0 | 28.6 | 50.9 | 17.1 | 43.8* | 1.9
O=C(O)CNc1nc(Cl)ccc1[N+](=O)[O-] | 2.0 | -0.7 | 64.0* | -11.8 | -9.6 | 3.4
CCCNC(=O)CCn1c(=S)oc2ccccc21 | 2.0 | 2.9 | 3.2 | -5.0 | 0.5 | -10.4
O=C(OCc1cn([C@H]2CN(CC3CCCCC3)[C@@H](c3ccccc3)C[C@@H]2O)nn1)c1ccccc1 | 1.7 | nt | nt | nt | nt | -17.1
CCOc1ccc(C(=O)Nc2cc(-c3nc4ccccc4[nH]3)ccc2Cl)cc1[N+](=O)[O-] | 8.4 | -6.4 | 67.7* | -11.0 | -2.5 | 53.1*
O=c1cc(-c2ccccc2Cl)oc2c(NS(=O)(=O)c3cccs3)ccc(O)c12 | 0.9 | -10.8 | 73.2* | nt | 16.2 | 40.0
NC(=O)c1cc(Cl)ccc1OCC(=O)N1CCCc2ccccc21 | 6.3 | -5.5 | 16.1 | -5.9 | -12.2 | 16.8
CCOc1cc(N2CCC(O)CC2)ccc1Nc1ncc2c(n1)N(C)c1ccccc1C(=O)N2C | 6.5 | nt | nt | nt | nt | 45.2
SMILES | TAAR1 ag | CHO parental Ca | OX1R antag-1 | GPR7 antagonist | OX1R antag-2 | TAAR1 antagonist
CCNc1ccccc1 | 4.3 | nt | nt | nt | nt | -13.0
COc1cc(CNCCc2ccccc2)ccc1OCC(=O)NC(C)(C)C | 67.5* | -11.5 | 10.2 | -11.3 | -39.1 | -0.5
COC(=O)C1CCN(C(=O)c2cc(-c3ccc(Cl)s3)nc3ccccc23)CC1 | 9.4 | 2.1 | 0.9 | nt | 14.2 | 56.6*
CSc1ccc(Cn2c(C)c(C(=O)NCc3ccccc3C(F)(F)F)sc2=O)cc1 | 2.3 | nt | nt | nt | nt | 51.7*
CCCCNc1cccc2c1S(=O)(=O)N[C@@H](CC(C)C)CO2 | -0.1 | nt | nt | nt | nt | -13.2
CC(CNS(=O)(=O)c1ccc(Cl)cc1)n1cncn1 (configuration not stated) | 1.7 | -4.8 | -9.8 | -0.5 | 0.9 | -13.5
COc1ccc(C(=O)NCC(=O)OCc2c(Cl)cccc2Cl)cc1OC | 8.0 | nt | nt | nt | nt | -0.3
Cn1cccc1/C=N/n1c(-c2ccc(C(C)(C)C)cc2)n[nH]c1=S | 25.8 | 2.3 | 7.3 | -22.8 | -8.3 | 52.4*
O=C(c1cc(COc2cccc3cnccc23)on1)N1CCCC(CCCO)C1 (configuration not stated) | 11.7 | 59.1* | 50.9 | 13.4 | 25.8 | 37.4
C/C=C/c1ccc(OCC(=O)Nc2cc(Cl)ccc2-n2cncn2)c(OC)c1 | 1.1 | -14.4 | 10.1 | nt | -39.9 | -17.0
COc1ccc(C(=O)OCC(=O)NC2CCCCCCC2)cc1OC | 8.8 | -18.8 | 1.7 | nt | 6.3 | -13.5
CCOC(=O)c1cccc(OCC(O)CNCCOc2ccccc2F)c1 (configuration not stated) | 23.8 | -25.7 | 19.1 | -3.2 | -20.7 | -3.3
Cc1cc(OCC(=O)N(C)C2CCCCC2)ccc1Cl | 1.4 | -18.9 | 26.7 | -5.1 | -22.6 | -1.4
Cc1nc([N+](=O)[O-])cn1-c1nc2ccccn2c1[N+](=O)[O-] | 1.9 | -2.9 | 54.5* | -2.7 | -11.3 | -4.5
CCOC(=O)C1=C[C@@H](C(C)(C)C)N(S(=O)(=O)c2ccc([N+](=O)[O-])cc2)[C@H]1c1ccccc1 | 1.7 | nt | nt | nt | nt | -6.5
O=C(c1cc2nc(-c3ccc(F)cc3)cc(C(F)(F)F)n2n1)N1CCCCC1c1cccnc1 (configuration not stated) | -0.6 | 41.9* | 17.8 | -25.1 | -2.3 | 18.6
COCc1cc(N2CCN(C(=O)OC(C)(C)C)C[C@H]2C)ccc1N1C[C@@H](C)O[C@@H](C)C1 | -0.1 | nt | nt | nt | nt | -29.3
Cc1cccc(NS(=O)(=O)c2cccc3nsnc23)c1 | 8.9 | 6.9 | 31.3 | 4.4 | -4.2 | -12.6
Cc1c(C(=O)Nc2ccncc2)sc2nc(-c3ccccc3)cn12 | 13.0 | 13.3 | 37.2* | -1.8 | -6.4 | 58.1*
Cc1ccc(C)c(N2CCN(C(=O)c3cc4c(C)nc5ccccc5c4o3)CC2)c1 | 5.4 | -34.1 | 36.5 | 5.4 | -66.8 | 18.4
O=C(O)CSCc1cnn(-c2ccccc2)c1-n1cccc1 | 3.4 | -2.0 | 7.7 | -5.8 | -2.8 | -14.1
O=C1COc2ccccc2C(c2nc3ccccc3[nH]2)N1Cc1ccccc1 (configuration not stated) | -0.7 | nt | nt | nt | nt | -0.6
Cc1ccc(COc2ccc(CNCCCN3CCCCCC3=O)cc2)cc1 | 5.5 | -18.4 | 20.6 | 10.9 | -24.4 | -14.1
O=C1c2cc([N+](=O)[O-])ccc2-c2ncccc21 | -0.1 | 3.1 | 67.2* | -9.7 | -15.5 | -10.9
CCN(CC)S(=O)(=O)c1cc([N+](=O)[O-])ccc1NNC(=O)Nc1ccc(Cl)c(Cl)c1 | 23.7 | 37.7* | 63.0 | -6.0 | 24.8 | 20.9

Compound activity (PubChem)
